Assay results from the M2OR odorant receptor database.

Columns and labels:
Conditions in all cases: stereoisomer not certain
[1] = target: T1, UniProt E9PVX1
T1 sequence (whole entry): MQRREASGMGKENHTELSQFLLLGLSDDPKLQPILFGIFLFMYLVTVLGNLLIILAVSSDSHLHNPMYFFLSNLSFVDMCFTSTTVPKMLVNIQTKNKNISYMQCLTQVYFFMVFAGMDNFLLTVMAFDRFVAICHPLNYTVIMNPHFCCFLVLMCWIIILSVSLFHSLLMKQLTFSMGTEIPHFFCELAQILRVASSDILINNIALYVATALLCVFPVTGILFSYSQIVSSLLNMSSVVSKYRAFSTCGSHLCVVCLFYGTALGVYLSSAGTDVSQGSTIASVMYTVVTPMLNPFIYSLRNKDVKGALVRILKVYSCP
In short: (§1)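 Whether a receptor–molecule pair is responsive (active) rests on the original authors' judgment that its measured signal was statistically different from baseline. Pairs without that judgment are non-responsive (inactive). Sources used varied assay methods, commonly transient luciferase assays in mammalian cell lines.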

[2] = target: T2, UniProt E9PZ66
T2 sequence (whole entry): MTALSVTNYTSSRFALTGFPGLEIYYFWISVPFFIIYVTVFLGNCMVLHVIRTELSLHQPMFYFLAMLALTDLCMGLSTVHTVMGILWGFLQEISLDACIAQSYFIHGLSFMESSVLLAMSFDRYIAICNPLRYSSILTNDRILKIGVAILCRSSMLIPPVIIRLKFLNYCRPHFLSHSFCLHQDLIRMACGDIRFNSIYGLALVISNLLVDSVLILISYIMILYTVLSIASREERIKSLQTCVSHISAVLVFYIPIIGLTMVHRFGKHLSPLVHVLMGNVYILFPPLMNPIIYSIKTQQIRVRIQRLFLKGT
In short: as §1

[3] = target: T3, UniProt E9Q4X7
T3 sequence (whole entry): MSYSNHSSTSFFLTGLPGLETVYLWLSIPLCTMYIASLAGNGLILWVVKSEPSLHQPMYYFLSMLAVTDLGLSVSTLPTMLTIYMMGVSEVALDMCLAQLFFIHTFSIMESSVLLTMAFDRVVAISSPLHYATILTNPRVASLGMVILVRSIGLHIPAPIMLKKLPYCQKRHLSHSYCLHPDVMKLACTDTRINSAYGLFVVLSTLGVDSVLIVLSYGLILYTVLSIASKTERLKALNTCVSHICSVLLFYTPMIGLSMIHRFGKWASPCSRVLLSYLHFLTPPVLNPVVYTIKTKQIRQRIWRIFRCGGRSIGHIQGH
In short: as §1

[4] = target: T4, UniProt E9Q546
T4 sequence (whole entry): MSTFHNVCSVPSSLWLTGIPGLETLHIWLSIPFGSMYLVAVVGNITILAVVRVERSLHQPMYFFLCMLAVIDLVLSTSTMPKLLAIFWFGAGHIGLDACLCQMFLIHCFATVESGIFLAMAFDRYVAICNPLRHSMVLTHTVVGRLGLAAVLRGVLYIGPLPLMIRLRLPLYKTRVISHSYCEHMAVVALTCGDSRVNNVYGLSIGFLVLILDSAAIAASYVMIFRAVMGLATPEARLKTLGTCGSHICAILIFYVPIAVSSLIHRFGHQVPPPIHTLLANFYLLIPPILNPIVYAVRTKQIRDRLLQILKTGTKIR
In short: as §1

[5] = target: T5, UniProt E9Q6Z7
T5 sequence (whole entry): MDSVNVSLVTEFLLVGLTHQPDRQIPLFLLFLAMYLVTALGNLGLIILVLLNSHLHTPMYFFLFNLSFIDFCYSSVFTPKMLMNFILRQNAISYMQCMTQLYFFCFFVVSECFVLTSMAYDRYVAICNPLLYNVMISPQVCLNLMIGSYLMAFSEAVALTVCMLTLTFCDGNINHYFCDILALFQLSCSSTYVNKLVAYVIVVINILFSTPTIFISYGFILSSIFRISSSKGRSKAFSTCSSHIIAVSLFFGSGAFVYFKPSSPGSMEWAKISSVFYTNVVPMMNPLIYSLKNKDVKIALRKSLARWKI
In short: as §1

[6] = target: T6, UniProt L7MU75
T6 sequence (whole entry): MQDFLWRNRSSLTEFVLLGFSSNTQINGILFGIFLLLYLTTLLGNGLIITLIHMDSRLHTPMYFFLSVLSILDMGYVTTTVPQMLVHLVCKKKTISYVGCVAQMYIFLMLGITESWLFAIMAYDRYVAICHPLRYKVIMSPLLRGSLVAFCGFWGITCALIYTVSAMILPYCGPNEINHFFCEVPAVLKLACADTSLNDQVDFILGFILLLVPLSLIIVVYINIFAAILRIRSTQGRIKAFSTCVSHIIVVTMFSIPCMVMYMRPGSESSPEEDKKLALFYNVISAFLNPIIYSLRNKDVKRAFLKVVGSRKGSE
In short: as §1

[7] = target: T7, UniProt L7N210
T7 sequence (whole entry): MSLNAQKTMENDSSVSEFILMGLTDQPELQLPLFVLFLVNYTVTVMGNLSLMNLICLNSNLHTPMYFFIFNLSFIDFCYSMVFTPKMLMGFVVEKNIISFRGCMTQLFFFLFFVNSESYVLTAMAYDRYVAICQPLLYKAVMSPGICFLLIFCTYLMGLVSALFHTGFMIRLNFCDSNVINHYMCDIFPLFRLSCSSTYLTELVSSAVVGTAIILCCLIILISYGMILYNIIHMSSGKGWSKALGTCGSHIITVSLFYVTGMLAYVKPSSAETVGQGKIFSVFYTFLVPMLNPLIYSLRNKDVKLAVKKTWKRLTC
In short: as §1

[8] = target: T8, UniProt Q3KPB0
T8 sequence (whole entry): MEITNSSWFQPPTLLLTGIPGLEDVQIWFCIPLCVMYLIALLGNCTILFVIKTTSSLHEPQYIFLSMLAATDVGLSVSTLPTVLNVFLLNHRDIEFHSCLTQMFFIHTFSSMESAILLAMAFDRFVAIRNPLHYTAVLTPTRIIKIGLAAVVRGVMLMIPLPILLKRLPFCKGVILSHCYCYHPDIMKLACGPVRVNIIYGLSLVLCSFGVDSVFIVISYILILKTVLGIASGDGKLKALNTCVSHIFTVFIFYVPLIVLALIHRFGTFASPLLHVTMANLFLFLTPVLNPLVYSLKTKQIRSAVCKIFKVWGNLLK
In short: as §1

[9] = target: T9, UniProt Q3U0P3
T9 sequence (whole entry): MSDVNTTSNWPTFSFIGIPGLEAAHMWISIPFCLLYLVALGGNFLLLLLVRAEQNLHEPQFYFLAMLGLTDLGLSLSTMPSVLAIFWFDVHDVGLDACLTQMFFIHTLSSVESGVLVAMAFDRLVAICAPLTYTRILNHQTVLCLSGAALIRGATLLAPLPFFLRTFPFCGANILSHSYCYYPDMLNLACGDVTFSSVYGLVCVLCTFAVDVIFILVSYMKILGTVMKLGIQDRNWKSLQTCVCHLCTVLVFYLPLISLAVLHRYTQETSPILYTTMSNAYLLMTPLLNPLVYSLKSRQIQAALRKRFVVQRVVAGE
In short: as §1

[10] = target: T10, UniProt Q7TQU8
T10 sequence (whole entry): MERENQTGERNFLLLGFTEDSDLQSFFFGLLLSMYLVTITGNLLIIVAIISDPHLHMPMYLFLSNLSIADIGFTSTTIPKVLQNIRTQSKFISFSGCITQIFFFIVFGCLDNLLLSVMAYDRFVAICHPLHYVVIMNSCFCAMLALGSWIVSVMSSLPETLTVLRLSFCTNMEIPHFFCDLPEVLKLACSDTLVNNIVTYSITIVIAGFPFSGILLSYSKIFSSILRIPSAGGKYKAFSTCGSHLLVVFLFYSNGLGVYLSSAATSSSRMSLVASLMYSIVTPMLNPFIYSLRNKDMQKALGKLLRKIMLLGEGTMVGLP
In short: as §1

[11] = target: T11, UniProt Q7TR79
T11 sequence (whole entry): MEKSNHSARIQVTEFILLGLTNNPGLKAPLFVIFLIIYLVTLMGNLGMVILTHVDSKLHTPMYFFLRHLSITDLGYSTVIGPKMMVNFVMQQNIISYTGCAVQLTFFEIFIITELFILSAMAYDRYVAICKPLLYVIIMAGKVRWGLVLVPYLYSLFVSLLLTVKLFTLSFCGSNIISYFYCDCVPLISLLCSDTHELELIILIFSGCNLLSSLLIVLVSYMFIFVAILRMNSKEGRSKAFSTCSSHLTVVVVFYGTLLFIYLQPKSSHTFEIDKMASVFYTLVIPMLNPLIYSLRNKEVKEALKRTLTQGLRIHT
In short: as §1

Measured: odorant receptor agonist call;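 further: active if original authors judged signal statistically different from baseline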

Cc1ccc(OC(=O)Cc2ccccc2)cc1
inactive: [1] | [2] | [3] | [4] | [5] | [6] | [7] | [8] | [9] | [10] | [11]

OCc1ccc2c(c1)OCO2
inactive: [1] | [2] | [3] | [4] | [5] | [6] | [7] | [8] | [9] | [10] | [11]

O=Cc1ccccc1
inactive: [1] | [2] | [3] | [4] | [5] | [7] | [8] | [9] | [10] | [11]

C=C(C)C1CC=C(C=O)CC1 (stereo not drawn)
active: [7]
inactive: [1] | [2] | [3] | [4] | [5] | [6] | [8] | [9] | [10] | [11]
